Laboratory results from ChEMBL document CHEMBL1649142, “Relationship between susceptibility to daptomycin in vitro and activity in vivo in a rabbit model of aortic valve endocarditis” (Antimicrob Agents Chemother, 2009).
In brackets after ≈: the same amount, converted by molar mass.

How the values were obtained:
Staphylococcus aureus [1] = assay: Antimicrobial activity against Staphylococcus aureus B2.0 infected in New Zealand rabbit aortic valve endocarditis model assessed as bacterial count in kidney at 18 mg/kg/day, iv for 4 days (reference value: 5.1+/-0.6 log10 CFU/g); assay type: functional
[2] = Cmax in New Zealand rabbit at 18 mg/kg/day, iv […] measured after 15 mins […] by HPLC; assay type: ADME, organism-based, Oryctolagus cuniculus; parameters: dose 18 mg/kg/day, route intravenous; settings: in vivo
Outline: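 A single IV bolus (1 to 2 min, marginal ear vein) was given to healthy New Zealand White rabbits, three per group. Plasma was drawn from 0.25 to 6 h and assayed by validated HPLC. The reported value is the mean plasma concentration 15 min after the end of infusion, not a multi-day steady-state peak.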

Staphylococcus aureus [3] = assay: Antimicrobial activity against Staphylococcus aureus B2.0 infected in New Zealand rabbit aortic valve endocarditis model assessed as bacterial count in endocardial vegetation at 18 mg/kg/day, iv for 4 days (reference value: 7.3+/-1.0 log10 CFU/g); assay type: functional, Aorta
[4] = AUC in New Zealand rabbit at 18 mg/kg/day, iv for 4 days by HPLC; assay type: ADME, organism-based, Oryctolagus cuniculus; parameters: route intravenous; settings: plasma
Staphylococcus aureus [5] = assay: Antimicrobial activity against rifampin-resistant Staphylococcus aureus B; assay type: functional
[6] = AUC in New Zealand rabbit at 12 mg/kg/day, iv for 4 days by HPLC; assay type: ADME, organism-based, Oryctolagus cuniculus; parameters: route intravenous; settings: plasma
Staphylococcus aureus [7] = assay: Antimicrobial activity against Staphylococcus aureus A0.5/B2.0 infected in New Zealand rabbit dual-infection aortic valve endocarditis model assessed as bacterial count in endocardial vegetation at 12 mg/kg/day, iv for 4 days (reference value: 7.8+/-0.4 log10 CFU/g); assay type: functional, Aorta
[8] = AUC in human at 6 mg/kg, iv by HPLC; assay type: ADME, organism-based; parameters: dose 6 mg/kg, route intravenous; settings: plasma
Staphylococcus aureus [9] = assay: Antimicrobial activity against Staphylococcus aureus A0.5/B2.0 infected in New Zealand rabbit dual-infection aortic valve endocarditis model assessed as bacterial count of strain A0.5 in spleen at 12 mg/kg/day, iv for 4 days (reference value: 333 log10 CFU); assay type: functional
Staphylococcus aureus [10] = assay: Antimicrobial activity against Staphylococcus aureus A0.5/B2.0 infected in New Zealand rabbit dual-infection aortic valve endocarditis model assessed as bacterial count of strain A0.5 in endocardial vegetation at 12 mg/kg/day, iv for 4 days (reference value: 280 log10 CFU); assay type: functional, Aorta
Staphylococcus aureus [11] = assay: Antimicrobial activity against Staphylococcus aureus B2.0 infected in New Zealand rabbit aortic valve endocarditis model assessed as bacterial count in kidney at 12 mg/kg/day, iv for 4 days (reference value: 5.1+/-0.6 log10 CFU/g); assay type: functional
Staphylococcus aureus [12] = assay: Antimicrobial activity against Staphylococcus aureus B2.0 infected in New Zealand rabbit aortic valve endocarditis model assessed as bacterial count in spleen at 12 mg/kg/day, iv for 4 days (reference value: 5.4+/-0.2 log10 CFU/g); assay type: functional
Staphylococcus aureus [13] = assay: Antimicrobial activity against Staphylococcus aureus A0.5 infected in New Zealand rabbit aortic valve endocarditis model assessed as bacterial count in spleen at 12 mg/kg/day, iv for 4 days (reference value: 5.7+/-0.7 log10 CFU/g); assay type: functional
Staphylococcus aureus [14] = assay: Antimicrobial activity against rifampin-susceptible Staphylococcus aureus A by broth dilution method
Staphylococcus aureus [15] = assay: Antimicrobial activity against Staphylococcus aureus A0.5/B2.0 infected in New Zealand rabbit dual-infection aortic valve endocarditis model assessed as bacterial count in spleen at 12 mg/kg/day, iv for 4 days (reference value: 6.0+/-0.3 log10 CFU/g); assay type: functional
Staphylococcus aureus [16] = assay: Antimicrobial activity against Staphylococcus aureus A0.5 infected in New Zealand rabbit aortic valve endocarditis model assessed as bacterial count in spleen at 18 mg/kg/day, iv for 4 days (reference value: 5.7+/-0.7 log10 CFU/g); assay type: functional
Staphylococcus aureus [17] = assay: Antimicrobial activity against Staphylococcus aureus A0.5 infected in New Zealand rabbit aortic valve endocarditis model assessed as bacterial count in spleen at 18 mg/kg/day, iv for 4 days (reference value: 6.1+/-0.2 log10 CFU/g); assay type: functional
Staphylococcus aureus [18] = assay: Antimicrobial activity against Staphylococcus aureus A0.5 infected in New Zealand rabbit aortic valve endocarditis model assessed as bacterial count in endocardial vegetation at 12 mg/kg/day, iv for 4 days (reference value: 6.9+/-0.7 log10 CFU/g); assay type: functional
Staphylococcus aureus [19] = assay: Antimicrobial activity against Staphylococcus aureus A0.5/B2.0 infected in New Zealand rabbit dual-infection aortic valve endocarditis model assessed as bacterial count in kidney at 12 mg/kg/day, iv for 4 days (reference value: 6.3+/-1.0 log10 CFU/g); assay type: functional
[20] = AUC in human at 10 mg/kg, iv by HPLC; assay type: ADME, organism-based; parameters: dose 10 mg/kg, route intravenous; settings: plasma
Staphylococcus aureus [21] = assay: Antimicrobial activity against Staphylococcus aureus A0.5/B2.0 infected in New Zealand rabbit dual-infection aortic valve endocarditis model assessed as bacterial count of strain B2.0 in spleen at 12 mg/kg/day, iv for 4 days (reference value: 627 log10 CFU); assay type: functional
Staphylococcus aureus [22] = assay: Antimicrobial activity against Staphylococcus aureus B2.0 infected in New Zealand rabbit aortic valve endocarditis model assessed as bacterial count in endocardial vegetation at 12 mg/kg/day, iv for 4 days (reference value: 7.3+/-1.0 log10 CFU/g); assay type: functional, Aorta
Staphylococcus aureus [23] = assay: Antimicrobial activity against Staphylococcus aureus A0.5/B2.0 infected in New Zealand rabbit dual-infection aortic valve endocarditis model assessed as bacterial count of strain B2.0 in endocardial vegetation at 12 mg/kg/day, iv for 4 days (reference value: 320 log10 CFU); assay type: functional, Aorta
Staphylococcus aureus [24] = assay: Antimicrobial activity against rifampin-susceptible Staphylococcus aureus A by Etest
[25] = Half life in New Zealand rabbit at 12 mg/kg/day, iv […] by HPLC; assay type: ADME, organism-based, Oryctolagus cuniculus; parameters: route intravenous; settings: in vivo
Outline: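 Uninfected New Zealand White rabbits (n = 3 per group) were dosed once by IV bolus. Plasma was collected at 0.25, 0.5, 1, 2, 4 and 6 h and measured by validated HPLC. Half-life was obtained by noncompartmental analysis, with kel taken from the slope of the terminal log concentration-time curve.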

Staphylococcus aureus [26] = assay: Antimicrobial activity against Staphylococcus aureus A0.5 infected in New Zealand rabbit aortic valve endocarditis model assessed as bacterial count in endocardial vegetation at 18 mg/kg/day, iv for 4 days (reference value: 6.9+/-0.7 log10 CFU/g); assay type: functional
Staphylococcus aureus [27] = assay: Antimicrobial activity against Staphylococcus aureus A0.5 infected in New Zealand rabbit aortic valve endocarditis model assessed as bacterial count in spleen at 12 mg/kg/day, iv for 4 days (reference value: 6.1+/-0.2 log10 CFU/g); assay type: functional
Staphylococcus aureus [28] = assay: Antimicrobial activity against Staphylococcus aureus B2.0 infected in New Zealand rabbit aortic valve endocarditis model assessed as bacterial count in spleen at 18 mg/kg/day, iv for 4 days (reference value: 5.4+/-0.2 log10 CFU/g); assay type: functional

CCCCCCCCCC(=O)N[C@@H](Cc1c[nH]c2ccccc12)C(=O)N[C@H](CC(N)=O)C(=O)N[C@@H](CC(=O)O)C(=O)N[C@@H]1C(=O)NCC(=O)N[C@@H](CCCN)C(=O)N[C@@H](CC(=O)O)C(=O)N[C@H](C)C(=O)N[C@@H](CC(=O)O)C(=O)NCC(=O)N[C@H](CO)C(=O)N[C@@H]([C@H](C)CC(=O)O)C(=O)N[C@@H](CC(=O)c2ccccc2N)C(=O)O[C@@H]1C
log10CFU/g (Staphylococcus aureus [1]): 2.5
Cmax [2]: 149 µg/mL
log10CFU/g (Staphylococcus aureus [3]): 4.4
AUC at 96 h [4]: 965 µg·h/mL
MIC (Staphylococcus aureus [5]): 2 µg/mL (≈ 1.23 µM)
AUC at 96 h [6]: 719 µg·h/mL
log10CFU/g (Staphylococcus aureus [7]): 5.3
AUC [8]: 632 µg·h/mL
log10CFU/g (Staphylococcus aureus [9]): 1
log10CFU/g (Staphylococcus aureus [10]): 2.3
log10CFU/g (Staphylococcus aureus [11]): 2.1
log10CFU/g (Staphylococcus aureus [12]): 3.2
log10CFU/g (Staphylococcus aureus [13]): 0
MIC (Staphylococcus aureus [14]): 0.5 µg/mL (≈ 0.309 µM)
log10CFU/g (Staphylococcus aureus [15]): 2.3
log10CFU/g (Staphylococcus aureus [16]): 0
log10CFU/g (Staphylococcus aureus [17]): 0
log10CFU/g (Staphylococcus aureus [18]): 0
log10CFU/g (Staphylococcus aureus [19]): 1.7
AUC [20]: 1040 µg·h/mL
log10CFU/g (Staphylococcus aureus [21]): 0
log10CFU/g (Staphylococcus aureus [22]): 6.3
log10CFU/g (Staphylococcus aureus [23]): 1.7
MIC (Staphylococcus aureus [24]): 0.5 µg/mL (≈ 0.309 µM)
half-life [25]: 5 h
log10CFU/g (Staphylococcus aureus [26]): 0
log10CFU/g (Staphylococcus aureus [27]): 0
log10CFU/g (Staphylococcus aureus [28]): 2.3
